Data set [1] is described as follows: melting temperature; fluorescence melt of hairpins on a sequencing array, two-state fit, raised by 9.35 °C to match UV melts. The note with it: sodium 0.088 M. The method in brief: (§1)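 Folding enthalpy and melting temperature come from bootstrapped two-state fits to Cy3 fluorescence of library hairpins carrying annealed Cy3 and quencher oligos on a sequenced MiSeq flow cell. Imaging was done in 50 mM Na-HEPES pH 8.0, 25 mM NaCl, stepping by 2.5 °C up to 60 °C, and signals were normalised to pre-quench Cy3 and to control constructs. Results of four replicates were combined by inverse variance, and fitted temperatures were raised by 9.35 °C to match UV melts.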

Data set [2] can be described thus: folding enthalpy; higher = less favourable; fluorescence melt of hairpins on a sequencing array, two-state fit. The note with it: sodium 0.088 M. The method, boiled down:
as §1

As for GCGTCTACGAAAGTACGC (((..(((....)))))), the Tm in data set [1] came to 47.6 °C. The folding enthalpy in data set [2] was -28.4 kcal/mol.

For the sequence GCGTCTCGACGC ((((....)))), the Tm in data set [1] worked out at 68.6 °C. For the same sequence, the folding enthalpy in data set [2] was -26.9 kcal/mol.

For the sequence GCGTCTGACGC ((((...)))), the Tm in data set [1] was found to be 56.7 °C. Further, the folding enthalpy in data set [2] was -24.1 kcal/mol.

On to GCGTCTTCGAAAGAACGC (((..(((....)))))), for which the Tm in data set [1] was found to be 46.6 °C. In addition, the folding enthalpy in data set [2] is -26 kcal/mol.

Regarding GCGTGACCACGC ((((....)))), in data set [1], the Tm worked out at 61.3 °C. Further, in data set [2], the folding enthalpy is -21.2 kcal/mol.

Turning to GCGTGAGACGC ((((...)))), in data set [1], the Tm was 51 °C. In data set [2], the folding enthalpy is -18.8 kcal/mol.

As for GCGTGAGGAAACCCACGC (((((.(....).))))), in data set [1], the Tm is 57.7 °C. Besides, the folding enthalpy in data set [2] was -42.2 kcal/mol.

As for GCGTGATGACGC ((((....)))), the Tm in data set [1] worked out at 52.8 °C. In data set [2], the folding enthalpy was -25.1 kcal/mol.

As for GCGTGCGAAAGCACCCGC ((((((....)))..))), the Tm in data set [1] is 43.7 °C. Also, the folding enthalpy in data set [2] was -10.1 kcal/mol.

In the case of GCGTGCGAAAGCATCCGC ((((((....)))..))), in data set [1], the Tm is 47.6 °C. Moreover, the folding enthalpy in data set [2] was -17.3 kcal/mol.

On to GCGTGCGGAAACGCACAC (.(((((....))))).), for which the Tm in data set [1] is 50.3 °C. The folding enthalpy in data set [2] is -8.53 kcal/mol.

With GCGTGCGGAAACGTACGC ((((.((....)).)))), the Tm in data set [1] worked out at 66.3 °C. For the same sequence, in data set [2], the folding enthalpy is -31.7 kcal/mol.

For GCGTGCGGAAACGTGCGC (((..((....))..))), the Tm in data set [1] amounted to 59.6 °C. The folding enthalpy in data set [2] is -25.6 kcal/mol.

Regarding GCGTGCGTACGC ((((....)))), the Tm in data set [1] was 64.8 °C. The folding enthalpy in data set [2] is -13.7 kcal/mol.

As for GCGTGGCGAAAGCAAAGC ((.(.((....)).).)), in data set [1], the Tm is 52.1 °C. Besides, in data set [2], the folding enthalpy was -17.4 kcal/mol.

On to GCGTGGCGAAAGCAATGC ((.(.((....)).).)), for which, in data set [1], the Tm was 52.8 °C. The folding enthalpy in data set [2] is -19.6 kcal/mol.

For GCGTGGCGAAAGCACCGC (((..((....))..))), in data set [1], the Tm was found to be 62.2 °C. Moreover, the folding enthalpy in data set [2] was -31.9 kcal/mol.

For the sequence GCGTGGCGAAAGCCCGGC ((..(((....)))..)), the Tm in data set [1] was 57.8 °C. Also, in data set [2], the folding enthalpy is -14.9 kcal/mol.

Take GCGTGGCGAAAGCGGCGC (((..((....))..))): in data set [1], the Tm was 67.7 °C. Further, the folding enthalpy in data set [2] is -40.4 kcal/mol.

As for GCGTGGCGAAAGCTAAGC ((.(.((....)).).)), the Tm in data set [1] is 58.3 °C. Further, the folding enthalpy in data set [2] is -23.3 kcal/mol.

As for GCGTGGCGACGC ((((....)))), in data set [1], the Tm worked out at 65.1 °C. The folding enthalpy in data set [2] is -16.4 kcal/mol.

As to GCGTGGGGAAACCTGCGC (((..((....))..))), the Tm in data set [1] amounted to 53.3 °C. Also, the folding enthalpy in data set [2] is -37 kcal/mol.

For GCGTGTAGACGC ((((....)))), the Tm in data set [1] amounted to 58.5 °C. Also, in data set [2], the folding enthalpy is -21.4 kcal/mol.

For GCGTGTCCACGC ((((....)))), in data set [1], the Tm worked out at 61.5 °C. For the same sequence, the folding enthalpy in data set [2] is -32.9 kcal/mol.

For the sequence GCGTGTCGACGC ((((....)))), in data set [1], the Tm came out at 55.4 °C. The folding enthalpy in data set [2] is -24.6 kcal/mol.

Turning to GCGTGTGGAAACGCACGC (((((.(....).))))), the Tm in data set [1] worked out at 67.3 °C. Besides, the folding enthalpy in data set [2] is -34.5 kcal/mol.

Take GCGTGTGGAAACGCATGC ((.((.(....).)).)): the Tm in data set [1] turned out to be 47.4 °C. Further, in data set [2], the folding enthalpy was -23.4 kcal/mol.

Regarding GCGTTAATACGC ((((....)))), the Tm in data set [1] is 51.1 °C. Also, in data set [2], the folding enthalpy is -21.1 kcal/mol.

For the sequence GCGTTACACGC ((((...)))), the Tm in data set [1] amounted to 58.1 °C. The folding enthalpy in data set [2] was -19.8 kcal/mol.

Regarding GCGTTAGCGAAAGCTCGC (((..(((....)))))), the Tm in data set [1] is 44.2 °C. Also, in data set [2], the folding enthalpy was -12.5 kcal/mol.

Regarding GCGTTAGGAAACTAATGC ((.((((....)))).)), the Tm in data set [1] turned out to be 47.5 °C. Moreover, the folding enthalpy in data set [2] was -43.2 kcal/mol.

With GCGTTAGGAAACTGACGC ((((.((....)).)))), in data set [1], the Tm came out at 53.6 °C. In data set [2], the folding enthalpy was -42.5 kcal/mol.

Take GCGTTATAACGC ((((....)))): the Tm in data set [1] was 55.5 °C. In addition, the folding enthalpy in data set [2] was -30.4 kcal/mol.

In the case of GCGTTCCGAAAGGATCGC (((.(((....))).))), in data set [1], the Tm is 61.6 °C. The folding enthalpy in data set [2] was -35.4 kcal/mol.

With GCGTTCGAAAGAACCGC ((((((....))).))), the Tm in data set [1] amounted to 54.3 °C. Besides, the folding enthalpy in data set [2] was -23.8 kcal/mol.

In the case of GCGTTCGCGAAAGCGCGC (((..(((....)))))), the Tm in data set [1] was found to be 52.7 °C. Also, the folding enthalpy in data set [2] is -19.3 kcal/mol.

Take GCGTTCGGAAACGAGTGC ((..(((....)))..)): in data set [1], the Tm worked out at 41.8 °C. Besides, the folding enthalpy in data set [2] was -25.7 kcal/mol.

On to GCGTTCGGACGC ((((....)))), for which, in data set [1], the Tm was 53.5 °C. For the same sequence, the folding enthalpy in data set [2] was -25.4 kcal/mol.

For the sequence GCGTTCTAACGC ((((....)))), the Tm in data set [1] came to 58.5 °C. The folding enthalpy in data set [2] is -25.8 kcal/mol.

For the origin of these results see the array DNA melting data of Ke et al. (doi:10.1101/2024.01.08.574731).
